Measured values taken from ChEMBL document CHEMBL1146584, “Renieramycin J, a highly cytotoxic tetrahydroisoquinoline alkaloid, from a marine sponge Neopetrosia sp” (J Nat Prod, 2003).
Calls of active or inactive are those of the source. The calls are words filed in the database; no cut-off is given here.

Key:
[1] = test system: 3Y1 cell line; assay: Induction of morphological changes in rat 3Y1 cells assessed as cell rounding at 1.7 uM after 6 hrs; type: functional, cell-based
Summary of the method: (§1)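 3Y1 cells exposed to 1.7 μM; cell rounding scored at 6 h, proportion of dead cells estimated within 24 h.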

[2] = test system: 3Y1 cell line; assay: Induction of morphological changes in rat 3Y1 cells assessed as cell shrinkage at 86 nM after 6 hrs by phase contrast microscopy; type: functional, cell-based
Summary of the method: (§2)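 Rat 3Y1 cells exposed to 86 nM; nucleoli (shrinkage or loss) and filopodial development inspected at 6 h.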

[3] = test system: 3Y1; assay: Induction of morphological changes in rat 3Y1 cells assessed as cell death at 1.7 uM after 24 hrs; type: functional, cell-based; summary of the method: as §1
[4] = Cytotoxicity against rat 3Y1 cells after 72 hrs by MTT assay; type: functional, cell-based; details: 3Y1, 72 h
[5] = test system: 3Y1 cell line; assay: Induction of morphological changes in rat 3Y1 cells assessed as disappearance of nucleoli at 86 nM after 6 hrs by phase contrast microscopy; type: functional, cell-based; summary of the method: as §2
[6] = Induction of morphological changes in rat 3Y1 cells assessed as cell death at 1.7 uM after 24 hrs
[7] = test system: HeLa; assay: Cytotoxicity against human HeLa cells after 72 hrs by MTT assay; type: functional, cell-based
[8] = test system: P388; assay: Cytotoxicity against mouse P388 cells after 72 hrs by MTT assay; type: functional, cell-based; details: P388, 72 h
[9] = test system: 3Y1 cell line; assay: Induction of morphological changes in rat 3Y1 cells assessed as filopodial development; type: functional, cell-based; summary of the method: as §2
[10] = test system: 3Y1 cell line; assay: Induction of morphological changes in rat 3Y1 cells assessed as increase in dead cell number after 12 hrs by light microscopy; type: functional, cell-based
Summary of the method: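 3Y1 cells kept under continued exposure; cellular boundaries and dead-cell numbers inspected at 12 h and followed to day five under a light microscope.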

Compound: C/C=C(/C)C(=O)OC[C@H]1C2=C(C[C@H]3[C@H]4c5c(O)c(OC)c(C)c(O)c5[C@H](O)[C@@H]([C@H](O)N13)N4C)C(=O)C(C)=C(OC)C2=O [RENIERAMYCIN J]
- Activity [1]: Active
- Activity [2]: Active
- Activity [3]: Active
- IC50 [4]: 5.3 nM
- Activity [5]: Active
- Activity [6]: 90%
- IC50 [7]: 12.3 nM
- IC50 [8]: 0.53 nM
- Activity [9]: Active
- Activity [10]: Active
